How the values were obtained:
Format in all cases: functional
[1] = tested on: Streptococcus pneumoniae; experiment: Antibacterial activity against Streptococcus pneumoniae SR26207 clinical isolate assessed as growth inhibition by broth microdilution method
[2] = tested on: Staphylococcus aureus; experiment: Antibacterial activity against linezolid-resistant Staphylococcus aureus NRS271 assessed as growth inhibition by broth microdilution method
[3] = tested on: Haemophilus influenzae; experiment: Antibacterial activity against Haemophilus influenzae SR27914 clinical isolate assessed as growth inhibition by broth microdilution method
[4] = tested on: Moraxella catarrhalis; experiment: Antibacterial activity against Moraxella catarrhalis SR26840 clinical isolate assessed as growth inhibition by broth microdilution method
[5] = tested on: Enterococcus faecalis; experiment: Antibacterial activity against Enterococcus faecalis SR1004 clinical isolate assessed as growth inhibition by broth microdilution method
[6] = tested on: Enterococcus faecium; experiment: Antibacterial activity against Enterococcus faecium SR7940 clinical isolate assessed as growth inhibition by broth microdilution method
[7] = tested on: Staphylococcus aureus; experiment: Antibacterial activity against Staphylococcus aureus Smith assessed as growth inhibition by broth microdilution method
[8] = tested on: Staphylococcus aureus; experiment: Antibacterial activity against Staphylococcus aureus SR20549 clinical isolate assessed as growth inhibition by broth microdilution method
[9] = tested on: Staphylococcus aureus; experiment: Antibacterial activity against methicillin-resistant Staphylococcus aureus SR3637 infected in JCL/ICR mouse systemic infection model assessed as mortality administered as iv measured over 7 days; conditions: 168 h
Summary of the method: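 Lethal systemic infection model in mice; test agents were given intravenously.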

[10] = tested on: Staphylococcus aureus; experiment: Antibacterial activity against methicillin-resistant Staphylococcus aureus SR3637 assessed as growth inhibition by broth microdilution method

SMILES | MIC [1] [µg/mL] | MIC [2] [µg/mL] | MIC [3] [µg/mL] | MIC [4] [µg/mL] | MIC [5] [µg/mL] | MIC [6] [µg/mL] | MIC [7] [µg/mL] | MIC [8] [µg/mL] | ED50 [9] [mg/kg] | MIC [10] [µg/mL]
CONC(=O)N1CCN(c2ccc(N3C[C@H](CNC(=S)OC)OC3=O)cc2F)CCN1 | 0.25 | 16 | 16 | 4 | 0.5 | 0.5 | 1 | 1 | – | –
CONC(=O)N1CCN(c2c(F)cc(N3C[C@H](CNC(=S)OC)OC3=O)cc2F)CCN1 | 0.25 | 4 | 16 | 2 | 0.5 | 0.25 | 0.5 | 0.5 | 3.05 | 0.5
CONC(=O)N1CCN(c2c(F)cc(N3C[C@H](CNC(=S)OC)OC3=O)cc2F)CCO1 | 0.125 | 8 | 16 | 2 | 1 | 0.5 | 1 | 0.5 | – | –
CC(=O)NC[C@H]1CN(c2ccc(-c3ccc(N4CCON(C(=O)CO)CC4)nc3)c(F)c2)C(=O)O1 | 0.125 | 8 | 16 | 16 | 1 | 1 | 2 | 1 | – | –
O=C(CO)N1CCN(c2ccc(-c3ccc(N4C[C@H](Cn5ccnn5)OC4=O)cc3F)cn2)CCO1 | 0.25 | 8 | 32 | 8 | 2 | 1 | 2 | 1 | – | –
NC(=O)N1CCN(c2c(F)cc(N3C[C@H](Cn4ccnn4)OC3=O)cc2F)CCO1 | 1 | 32 | 16 | 8 | 4 | 4 | 2 | 1 | – | –
NC(=O)N1CCN(c2c(F)cc(N3C[C@H](CNc4ccon4)OC3=O)cc2F)CCN1 | 0.125 | 16 | 16 | 8 | 1 | 1 | 1 | 0.5 | – | –
CNC(=O)N1CCN(c2c(F)cc(N3C[C@H](CNC(=S)OC)OC3=O)cc2F)CCN1 | ≤ 0.063 | 2 | 8 | 1 | 0.25 | 0.25 | 0.25 | 0.25 | 3.17 | 0.25
CNC(=O)N1CCN(c2c(F)cc(N3C[C@H](CNC(=S)OC)OC3=O)cc2F)CCO1 | 0.125 | 4 | 32 | 2 | 1 | 0.5 | 0.5 | 0.5 | – | –
CNC(=O)N1CCN(c2c(F)cc(N3C[C@H](Cn4ccnn4)OC3=O)cc2F)CCO1 | 1 | 32 | 32 | 16 | 4 | 2 | 8 | 2 | – | –
COC(=S)NC[C@H]1CN(c2ccc(N3CCNN(C(=O)NO)CC3)c(F)c2)C(=O)O1 | ≤ 0.063 | 16 | 4 | 4 | 1 | 1 | 1 | 0.5 | – | –
O=C(NO)N1CCN(c2c(F)cc(N3C[C@H](Cn4ccnn4)OC3=O)cc2F)CCN1 | 0.5 | 64 | 16 | 8 | 8 | 8 | 4 | 2 | – | –
O=C(NO)N1CCN(c2c(F)cc(N3C[C@H](Cn4ccnn4)OC3=O)cc2F)CCO1 | 0.5 | 64 | 16 | 8 | 4 | 4 | 2 | 2 | – | –
CC(=O)NC[C@H]1CN(c2cc(F)c(N3CCn4c(=O)c5cc(N)cnc5n4CC3)c(F)c2)C(=O)O1 | 0.25 | 8 | 32 | 8 | 2 | 2 | 0.5 | 1 | – | –
Nc1cnc2c(c1)c(=O)n1n2CCN(c2c(F)cc(N3C[C@H](Cn4ccnn4)OC3=O)cc2F)CC1 | 0.25 | 16 | 32 | 16 | 2 | 2 | 1 | 1 | – | –
NC(=O)N1CCN(c2c(F)cc(N3C[C@H](Cn4ccnn4)OC3=O)cc2F)CCN1 | 0.5 | 32 | 16 | 4 | 2 | 4 | 1 | 1 | – | –

SMILES | MIC [1] [µg/mL] | MIC [2] [µg/mL] | MIC [3] [µg/mL] | MIC [4] [µg/mL] | MIC [5] [µg/mL] | MIC [6] [µg/mL] | MIC [7] [µg/mL] | MIC [8] [µg/mL] | ED50 [9] [mg/kg] | MIC [10] [µg/mL]
CC(=O)N1CCN(c2c(F)cc(N3C[C@H](Cn4ccnn4)OC3=O)cc2F)CCN1 | 1 | 16 | 32 | 16 | 2 | 2 | 2 | 1 | – | –
O=C(C(F)F)N1CCN(c2c(F)cc(N3C[C@H](Cn4ccnn4)OC3=O)cc2F)CCN1 | 0.125 | 16 | 16 | 8 | 1 | 1 | 1 | 0.5 | – | –
O=C(C(F)F)N1CCN(c2c(F)cc(N3C[C@H](CNc4ccon4)OC3=O)cc2F)CCN1 | 0.125 | 8 | 16 | 4 | 0.5 | 0.5 | 1 | 0.5 | – | –
CC(=O)NC[C@H]1CN(c2ccc(N3CCn4c(=O)c5cccnc5n4CC3)c(F)c2)C(=O)O1 | 0.5 | 16 | 32 | 16 | 2 | 2 | 1 | 2 | – | –
CC(=O)NC[C@H]1CN(c2cc(F)c(N3CCn4c(=O)c5cccnc5n4CC3)c(F)c2)C(=O)O1 | 0.25 | 8 | 16 | 4 | 1 | 1 | 0.5 | 1 | – | –
COC(=S)NC[C@H]1CN(c2ccc(N3CCn4c(=O)c5cccnc5n4CC3)c(F)c2)C(=O)O1 | 0.125 | 2 | 16 | 2 | 0.5 | 0.25 | 0.25 | 0.25 | 3.17 | 0.25
COC(=S)NC[C@H]1CN(c2cc(F)c(N3CCn4c(=O)c5cccnc5n4CC3)c(F)c2)C(=O)O1 | 0.125 | 2 | > 64 | 1 | 0.5 | 0.25 | 0.25 | 0.25 | 9.83 | 0.25
O=C1O[C@@H](Cn2ccnn2)CN1c1ccc(N2CCn3c(=O)c4cccnc4n3CC2)c(F)c1 | 1 | 64 | 32 | 32 | 4 | 4 | 4 | 2 | – | –
O=C1O[C@@H](Cn2ccnn2)CN1c1cc(F)c(N2CCn3c(=O)c4cccnc4n3CC2)c(F)c1 | 0.5 | 8 | 32 | 8 | 1 | 1 | 2 | 0.5 | – | –
CC(=O)NC[C@H]1CN(c2cc(F)c(N3CCn4c(=O)c5cc(Cl)cnc5n4CC3)c(F)c2)C(=O)O1 | 0.25 | 8 | 64 | 4 | 2 | 1 | 1 | 1 | – | –
CC(=O)NC[C@H]1CN(c2cc(F)c(N3CCn4c(=O)c5cc(Br)cnc5n4CC3)c(F)c2)C(=O)O1 | 0.25 | 8 | 64 | 4 | 2 | 1 | 1 | 1 | – | –
CC(=O)NC[C@H]1CN(c2cc(F)c(N3CCON(C(C)=O)CC3)c(F)c2)C(=O)O1 | 1 | 32 | 32 | 4 | 2 | 4 | 4 | 2 | – | –
COC(=S)NC[C@H]1CN(c2ccc(N3CCNN(C(C)=O)CC3)c(F)c2)C(=O)O1 | 0.063 | 8 | 16 | 4 | 0.5 | 0.5 | 1 | 0.5 | 2.85 | 0.5
CC(=O)N1CCN(c2c(F)cc(N3C[C@H](CNC(C)=S)OC3=O)cc2F)CCO1 | 0.125 | 4 | 8 | 2 | 0.5 | 0.5 | 1 | 0.25 | – | –
COC(=S)NC[C@H]1CN(c2cc(F)c(N3CCNN(C(C)=O)CC3)c(F)c2)C(=O)O1 | 0.125 | 4 | 32 | 2 | 1 | 0.5 | 1 | 0.5 | – | –
